The record followed here is ChEMBL document CHEMBL3351726 (J Med Chem, 2014).

One may read the IC50 as the concentration needed to halve the response being measured. Read a low IC50 as greater potency in that assay. Usually inhibition stands for how much of the control response was suppressed.

Series [1] in a line: Retention time of the compound measured over 6 mins at flow rate of 0.5 mL/min by HPLC. In kind it is physicochemical. Particulars: 0.1 h.
For series [2], the target named is T1, Sodium channel protein type 9 subunit alpha (Homo sapiens, UniProt Q15858). The experiment in a line: Inhibition of human Nav1.7 expressed in HEK-293 cells at -130 to -110 mV holding potential by whole-cell voltage clamp analysis. Format: cell-based, HEK293.
Target sequence in this assay (Q15858 whole entry): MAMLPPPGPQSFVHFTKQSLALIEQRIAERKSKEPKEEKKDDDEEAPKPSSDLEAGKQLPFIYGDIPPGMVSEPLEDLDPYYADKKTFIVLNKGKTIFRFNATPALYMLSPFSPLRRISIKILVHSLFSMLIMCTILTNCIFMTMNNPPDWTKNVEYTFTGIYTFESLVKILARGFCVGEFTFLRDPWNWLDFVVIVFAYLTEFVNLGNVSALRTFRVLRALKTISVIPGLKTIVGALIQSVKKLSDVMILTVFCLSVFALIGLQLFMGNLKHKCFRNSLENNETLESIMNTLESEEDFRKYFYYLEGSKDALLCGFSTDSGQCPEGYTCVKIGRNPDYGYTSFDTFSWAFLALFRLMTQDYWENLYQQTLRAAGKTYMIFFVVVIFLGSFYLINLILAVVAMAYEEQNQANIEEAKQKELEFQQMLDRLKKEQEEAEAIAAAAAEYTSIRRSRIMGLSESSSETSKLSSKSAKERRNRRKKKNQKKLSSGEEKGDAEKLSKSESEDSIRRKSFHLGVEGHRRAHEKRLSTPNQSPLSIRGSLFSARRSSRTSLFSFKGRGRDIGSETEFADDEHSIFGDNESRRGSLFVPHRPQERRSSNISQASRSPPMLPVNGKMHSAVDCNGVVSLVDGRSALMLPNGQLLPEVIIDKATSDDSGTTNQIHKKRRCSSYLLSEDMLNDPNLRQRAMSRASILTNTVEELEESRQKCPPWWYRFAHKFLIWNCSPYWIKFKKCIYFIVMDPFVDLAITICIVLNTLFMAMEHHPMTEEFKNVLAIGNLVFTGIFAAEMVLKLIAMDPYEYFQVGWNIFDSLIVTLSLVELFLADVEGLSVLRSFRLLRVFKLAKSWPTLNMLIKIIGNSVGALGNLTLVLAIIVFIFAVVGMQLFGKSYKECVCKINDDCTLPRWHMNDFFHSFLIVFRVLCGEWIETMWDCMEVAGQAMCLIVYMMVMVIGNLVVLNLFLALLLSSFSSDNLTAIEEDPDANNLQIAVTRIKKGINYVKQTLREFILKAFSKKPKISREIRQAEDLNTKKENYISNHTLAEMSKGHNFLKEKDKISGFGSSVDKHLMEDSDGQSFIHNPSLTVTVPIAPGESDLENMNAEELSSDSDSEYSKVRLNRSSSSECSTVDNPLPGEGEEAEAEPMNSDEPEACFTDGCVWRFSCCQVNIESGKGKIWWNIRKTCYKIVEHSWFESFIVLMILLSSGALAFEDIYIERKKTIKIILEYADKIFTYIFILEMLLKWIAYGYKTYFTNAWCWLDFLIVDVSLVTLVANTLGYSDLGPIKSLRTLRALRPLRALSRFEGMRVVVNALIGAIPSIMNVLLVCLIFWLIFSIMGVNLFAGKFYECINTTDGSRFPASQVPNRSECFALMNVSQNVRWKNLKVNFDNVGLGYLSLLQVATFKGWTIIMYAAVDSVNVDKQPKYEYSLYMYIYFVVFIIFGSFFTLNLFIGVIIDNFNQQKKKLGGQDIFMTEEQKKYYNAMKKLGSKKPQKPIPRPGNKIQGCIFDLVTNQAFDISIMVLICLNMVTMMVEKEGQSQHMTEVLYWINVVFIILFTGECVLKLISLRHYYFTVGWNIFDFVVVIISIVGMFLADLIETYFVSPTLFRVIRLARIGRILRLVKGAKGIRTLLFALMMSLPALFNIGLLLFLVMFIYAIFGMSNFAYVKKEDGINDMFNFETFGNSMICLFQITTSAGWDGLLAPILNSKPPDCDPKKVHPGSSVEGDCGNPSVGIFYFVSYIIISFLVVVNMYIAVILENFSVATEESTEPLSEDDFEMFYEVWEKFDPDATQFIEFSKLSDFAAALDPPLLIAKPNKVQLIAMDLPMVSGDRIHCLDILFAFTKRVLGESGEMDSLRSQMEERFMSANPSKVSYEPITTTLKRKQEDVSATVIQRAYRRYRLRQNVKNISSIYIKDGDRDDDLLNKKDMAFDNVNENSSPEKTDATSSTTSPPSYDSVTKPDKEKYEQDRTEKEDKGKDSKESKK
Series [3] is described as follows: Retention time of the compound measured over 30 mins at flow rate of 1 mL/min by HPLC. Format: physicochemical. Particulars: 0.5 h. In a few lines: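 Reversed-phase analytical HPLC or LC−MS on a SymmetryShield RP18 column (5 μm, 4.6 × 150 mm). Gradient 10−60% B over 30 min at 1 mL/min; A = 0.1% TFA in water, B = 0.1% TFA in acetonitrile.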
A further series has as its system HEK293. The experiment in a line: Selectivity ratio of IC50 for rat Nav1.2 expressed in HEK-293 cells to IC50 for human Nav1.7 expressed in HEK-293 cells. Format: cell-based.
A short description of series [4]: Retention time of the compound measured over 15 mins at flow rate of 1 mL/min by HPLC.
For series [5], the target named is T1, Sodium channel protein type 9 subunit alpha. The experiment in a line: Inhibition of human Nav1.7 expressed in HEK-293 cells assessed as inhibition of channel-mediated current at 1 nM by time-course experiment. In kind it is cell-based. Conditions: HEK293. In a few lines:
(§1)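 HEK-293 cells on poly-D-lysine-coated dishes in DMEM at 37 °C, 5% CO2; recorded 12−48 h after plating. Whole-cell voltage-clamp sodium currents under continuous perfusion with extracellular solution. Compounds applied via a gravity-driven superfusion pipette array with its outlet about 100 μm from the cell.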
Target sequence in this assay (Q15858 whole entry, looked up): as the sequence (Q15858 whole entry) above

Series [6] shares this target. The experiment in a line: Inhibition of human Nav1.7 expressed in HEK-293 cells assessed as inhibition of channel-mediated current at 1 nM followed by wash-out and compound treatment at 0.1 nM by time-course experiment relative to initial peak amplitude. Format: cell-based. Conditions: HEK293. The essentials:
as §1
Target sequence in this assay (Q15858 whole entry, looked up): as the sequence (Q15858 whole entry) above

The target is the same in series [7]. The experiment in a line: Inhibition of human Nav1.7 expressed in HEK-293 cells assessed as time for channel-mediated current inhibition at 2 nM by time-course experiment. In kind it is cell-based. Particulars: HEK293. In a few lines: as §1
Target sequence in this assay (Q15858 whole entry, looked up): as the sequence (Q15858 whole entry) above

Activity calls are given as the source filed them. The calls are words filed in the database; no cut-off is given here. Residues, ends and D or L forms follow the SMILES beside them.

For the compound `COC(=O)[C@H](Cc1c[nH]c2ccccc12)NC(=O)[C@H](CC(C)C)NC(=O)[C@H](CCCCN)NC(=O)[C@H](CCCCN)NC(=O)[C@H](CCCCN)NC(=O)[C@@H]1CSSC[C@@H]2NC(=O)[C@H](CCCCN)NC(=O)[C@H](CCCNC(=N)N)NC(=O)[C@H](CCC(=O)O)NC(=O)[C@H](CO)NC(=O)[C@H](CC(=O)O)NC(=O)[C@@H]3CSSC[C@H](NC(=O)[C@H](C(C)C)NC(=O)[C@H](CCSC)NC(=O)CNC(=O)[C@H](CCC(=O)O)NC(=O)[C@H](CSSC[C@H](NC(=O)[C@@H](N)Cc4ccc(O)cc4)C(=O)N[C@@H](CCC(N)=O)C(=O)N[C@@H](CCCCN)C(=O)N[C@@H](Cc4c[nH]c5ccccc45)C(=O)N[C@@H](CCSC)C(=O)N[C@@H](Cc4c[nH]c5ccccc45)C(=O)N[C@@H]([C@@H](C)O)C(=O)N3)NC2=O)C(=O)N[C@@H](CCCNC(=N)N)C(=O)N[C@@H](CC(C)C)C(=O)N[C@@H](Cc2c[nH]c3ccccc23)C(=O)N1`, the Retention_time was 2.93 min in series [1] and 13.17 min in series [3]. Also, the IC50 in series [2] is 0.6 nM. Further, the Ratio IC50 in the series on HEK293 was 5.
`CSCC[C@@H]1NC(=O)CNC(=O)[C@H](CCC(=O)O)NC(=O)[C@@H]2CSSC[C@H](NC(=O)[C@@H](N)Cc3ccc(O)cc3)C(=O)N[C@@H](CCC(N)=O)C(=O)N[C@@H](CCCCN)C(=O)N[C@@H](Cc3c[nH]c4ccccc34)C(=O)N[C@@H](CCSC)C(=O)N[C@@H](Cc3c[nH]c4ccccc34)C(=O)N[C@@H]([C@@H](C)O)C(=O)N[C@H]3CSSC[C@H](NC(=O)[C@H](C(C)C)NC1=O)C(=O)N[C@@H](CCCNC(=N)N)C(=O)N[C@@H](CC(C)C)C(=O)N[C@@H](Cc1c[nH]c4ccccc14)C(=O)N[C@H](C(=O)N[C@@H](CCCCN)C(=O)N[C@@H](CCCCN)C(=O)N[C@@H](CCCCN)C(=O)N[C@@H](CC(C)C)C(=O)N[C@@H](Cc1c[nH]c4ccccc14)C(=O)Nc1ccccc1)CSSC[C@H](NC(=O)[C@H](CCCCN)NC(=O)[C@H](CCCNC(=N)N)NC(=O)[C@H](CCC(=O)O)NC(=O)[C@H](CO)NC(=O)[C@H](CC(=O)O)NC3=O)C(=O)N2`: the Retention_time in series [1] stood at 2.57 min; in series [3], 14.13 min. In addition, the IC50 in series [2] was found to be 0.8 nM. Besides, the Ratio IC50 in the series with HEK293 amounted to 4.
For the compound `[H][C@]12CSSC[C@@H](C(=O)N[C@@H](CCCCN)C(=O)N[C@@H](CCCCN)C(=O)N[C@@H](CC(C)C)C(=O)N[C@@H](Cc3c[nH]c4ccccc34)C(=O)O)NC(=O)[C@H](Cc3c[nH]c4ccccc34)NC(=O)[C@H](CC(C)C)NC(=O)[C@H](CCCNC(=N)N)NC(=O)[C@]3([H])CSSC[C@]([H])(NC(=O)[C@]([H])([C@@H](C)O)NC(=O)[C@H](Cc4c[nH]c5ccccc45)NC(=O)[C@H](CCSC)NC(=O)[C@H](Cc4c[nH]c5ccccc45)NC(=O)[C@H](CCCCN)NC(=O)[C@H](CCC(N)=O)NC(=O)[C@@H](NC(=O)[C@@H](N)Cc4ccc(O)cc4)CSSC[C@]([H])(NC1=O)C(=O)N[C@@H](CCC(=O)O)C(=O)NCC(=O)N[C@@H](CC(C)C)C(=O)N[C@@H](C(C)C)C(=O)N3)C(=O)N[C@@H](CC(=O)O)C(=O)N[C@@H](CO)C(=O)N[C@@H](C)C(=O)N[C@@H](CCCNC(=N)N)C(=O)N[C@@H](CCCCN)C(=O)N2` (HELM PEPTIDE1{Y.C.Q.K.W.M.W.T.C.D.S.A.R.K.C.C.E.G.L.V.C.R.L.W.C.K.K.L.W}$PEPTIDE1,PEPTIDE1,2:R3-16:R3|PEPTIDE1,PEPTIDE1,9:R3-21:R3|PEPTIDE1,PEPTIDE1,15:R3-25:R3$$$V2.0), the Retention_time in series [4] was 9.25 min; in series [3], 15.35 min. This compound also yielded an IC50 in series [2] of 67 nM. The Ratio IC50 in the series with HEK293 was 1.
Consider `CNC(=O)[C@H](Cc1c[nH]c2ccccc12)NC(=O)[C@H](CC(C)C)NC(=O)[C@H](CCCCN)NC(=O)[C@H](CCCCN)NC(=O)[C@H](CCCCN)NC(=O)[C@@H]1CSSC[C@@H]2NC(=O)[C@H](CCCCN)NC(=O)[C@H](CCCNC(=N)N)NC(=O)[C@H](CCC(=O)O)NC(=O)[C@H](CO)NC(=O)[C@H](CC(=O)O)NC(=O)[C@@H]3CSSC[C@H](NC(=O)[C@H](C(C)C)NC(=O)[C@H](CCSC)NC(=O)CNC(=O)[C@H](CCC(=O)O)NC(=O)[C@H](CSSC[C@H](NC(=O)[C@@H](N)Cc4ccc(O)cc4)C(=O)N[C@@H](CCC(N)=O)C(=O)N[C@@H](CCCCN)C(=O)N[C@@H](Cc4c[nH]c5ccccc45)C(=O)N[C@@H](CCSC)C(=O)N[C@@H](Cc4c[nH]c5ccccc45)C(=O)N[C@@H]([C@@H](C)O)C(=O)N3)NC2=O)C(=O)N[C@@H](CCCNC(=N)N)C(=O)N[C@@H](CC(C)C)C(=O)N[C@@H](Cc2c[nH]c3ccccc23)C(=O)N1`, for which the Retention_time in series [1] was 2.52 min; in series [3] it was 12.44 min. The same compound yielded an IC50 in series [2] of 0.042 nM. In the series with HEK293, the Ratio IC50 is 83. Besides, the inhibition result in series [5] is “Active”. Also, the inhibition in series [6] was 80%.
Turning to `CSCC[C@@H]1NC(=O)CNC(=O)[C@H](CCC(=O)O)NC(=O)[C@@H]2CSSC[C@H](NC(=O)[C@@H](N)Cc3ccc(O)cc3)C(=O)N[C@@H](CCC(N)=O)C(=O)N[C@@H](CCCCN)C(=O)N[C@@H](Cc3c[nH]c4ccccc34)C(=O)N[C@@H](CCSC)C(=O)N[C@@H](Cc3c[nH]c4ccccc34)C(=O)N[C@@H]([C@@H](C)O)C(=O)N[C@H]3CSSC[C@H](NC(=O)[C@H](C(C)C)NC1=O)C(=O)N[C@@H](CCCNC(=N)N)C(=O)N[C@@H](CC(C)C)C(=O)N[C@@H](Cc1c[nH]c4ccccc14)C(=O)N[C@H](C(=O)N[C@@H](CCCCN)C(=O)N[C@@H](CCCCN)C(=O)N[C@@H](CCCCN)C(=O)N[C@@H](CC(C)C)C(=O)N[C@@H](Cc1c[nH]c4ccccc14)C(=O)O)CSSC[C@H](NC(=O)[C@H](CCCCN)NC(=O)[C@H](CCCNC(=N)N)NC(=O)[C@H](C)NC(=O)[C@H](CO)NC(=O)[C@H](CC(=O)O)NC3=O)C(=O)N2`, in series [7], the TIME was 0.0606 h. The figures for the Retention_time in series [4] and in series [3] were 9.29 min and 14.54 min, respectively. The Ratio IC50 with HEK293 stood at 40.
On to `CSCC[C@@H]1NC(=O)[C@H](Cc2c[nH]c3ccccc23)NC(=O)[C@H](CCCCN)NC(=O)[C@H](CCC(N)=O)NC(=O)[C@@H](NC(=O)[C@@H](N)Cc2ccc(O)cc2)CSSC[C@@H]2NC(=O)[C@@H]3CSSC[C@@H](C(=O)N[C@@H](CCCCN)C(=O)N[C@@H](CCCCN)C(=O)N[C@@H](CCCCN)C(=O)N[C@@H](CC(C)C)C(=O)N[C@@H](Cc4c[nH]c5ccccc45)C(=O)O)NC(=O)[C@H](Cc4c[nH]c5ccccc45)NC(=O)[C@H](CC(C)C)NC(=O)[C@H](CCC(=O)O)NC(=O)[C@H](CSSC[C@H](NC(=O)[C@H]([C@@H](C)O)NC(=O)[C@H](Cc4c[nH]c5ccccc45)NC1=O)C(=O)N[C@@H](CC(=O)O)C(=O)N[C@@H](CO)C(=O)N[C@@H](CCC(=O)O)C(=O)N[C@@H](CCCNC(=N)N)C(=O)N[C@@H](CCCCN)C(=O)N3)NC(=O)[C@H](C(C)C)NC(=O)[C@H](Cc1ccc(O)cc1)NC(=O)CNC(=O)[C@H](CCC(=O)O)NC2=O`, for which the Retention_time in series [4] was 9.09 min; in series [3], 14.36 min. In addition, the IC50 in series [2] is more than 3000 nM.
